# Experimental data reported in ChEMBL document CHEMBL4406821, “Novel dual inhibitors targeting CDK4 and VEGFR2 synergistically suppressed cancer progression and angiogenesis” (Eur J Med Chem, 2019).
# Activity calls are given as the source filed them. No cut-off for these calls is given here.
# What was measured:
# [1] = tested on: Hepatocyte growth factor receptor (Homo sapiens), P08581 [D1246H]; assay: Inhibition of recombinant human Met D1246H mutant (974 to end residues) at 1 uM using KKKGQEEEYVFIE as substrate incubated for 40 mins in presence of [gamma-33P]-ATP by scintillation counting method relative to control
# [2] = target: Ribosomal protein S6 kinase beta-1 (Homo sapiens) (UniProt P23443); assay: Inhibition of recombinant human p70S6K (1 to 421 residues) at 1 uM using KKRNRTLTV as substrate incubated for 40 mins in presence of [gamma-33P]-ATP by scintillation counting method relative to control
# [3] = target: Serine/threonine-protein kinase WNK1 (Homo sapiens) (UniProt Q9H4A3); assay: Inhibition of recombinant human WNK1 (1 to 491 residues) at 1 uM using myelin basic protein as substrate incubated for 40 mins in presence of [gamma-33P]-ATP by scintillation counting method relative to control
# Summary of the method: (§1)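 Tested at a single 1 uM in an outsourced commercial kinase-profiling panel, read as percent inhibition. Each value is the mean of two independent experiments.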
# [4] = target: Myosin-IIIb (Homo sapiens) (UniProt Q8WXR4); assay: Inhibition of recombinant human MYO3B (1 to 326 residues) at 1 uM using RLGRDKYKTLRQIRQ as substrate incubated for 40 mins in presence of [gamma-33P]-ATP by scintillation counting method relative to control
# [5] = tested on: Macrophage colony-stimulating factor 1 receptor (Homo sapiens), P07333 [Y969C]; assay: Inhibition of recombinant human FMS Y969C mutant (538 to end residues) at 1 uM using EEEEYEEEEEEYY as substrate incubated for 40 mins in presence of [gamma-33P]-ATP by scintillation counting method relative to control
# [6] = Toxicity in NOD/SCID BALB/c mouse xenografted with human SiHa cells assessed as effect on blood parameter by measuring PCT at 40 mg/kg, po administered once two days for 4 times by hematology analyzer; format: organism-based; settings: in vivo
# [7] = target: Serine/threonine-protein kinase ATR (Homo sapiens) (UniProt Q13535); assay: Inhibition of recombinant human full length ATR at 1 uM using GST-cMyc-p53 as substrate incubated for 40 mins in presence of [gamma-33P]-ATP by scintillation counting method relative to control; summary of the method: as §1
# [8] = target: Activin receptor type-1-like (Homo sapiens) (UniProt P37023); assay: Inhibition of recombinant human ALK1 (142 to end residues) at 1 uM using casein as substrate incubated for 40 mins in presence of [gamma-33P]-ATP by scintillation counting method relative to control
# Summary of the method: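 Kinase panel profiling at 1 μM performed by Eurofins KinaseProfiler; percent inhibition reported as mean of two independent experiments.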
# [9] = tested on: Hepatocyte growth factor receptor (Homo sapiens), P08581 [Y1248H]; assay: Inhibition of recombinant human Met Y1248H mutant (974 to end residues) at 1 uM using KKKGQEEEYVFIE as substrate incubated for 40 mins in presence of [gamma-33P]-ATP by scintillation counting method relative to control
# [10] = Tmax in Sprague-Dawley rat at 10 mg/kg, iv by HPLC-MS analysis; format: ADME, organism-based; settings: in vivo
# [11] = Volume of distribution in Sprague-Dawley rat at 10 mg/kg, iv by HPLC-MS analysis; format: ADME, organism-based; settings: in vivo
# CDK2/Cyclin A2 = CDK2/Cyclin A2 (Homo sapiens, UniProt P24941); assay: Inhibition of recombinant human full length CDK2/CyclinA using as histone H1 substrate incubated for 40 mins in presence of [gamma-33P]-ATP by scintillation counting method; format: protein-complex assay
# [12] = Volume of distribution in Sprague-Dawley rat at 10 mg/kg, po by HPLC-MS analysis; format: ADME, organism-based; settings: in vivo
# [13] = tested on: Mitogen-activated protein kinase 14 (Homo sapiens), Q16539 [T106M]; assay: Inhibition of recombinant human full length SAPK2a T106M mutant at 1 uM using myelin basic protein as substrate incubated for 40 mins in presence of [gamma-33P]-ATP by scintillation counting method relative to control; summary of the method: as §1
# [14] = tested on: Angiopoietin-1 receptor (Homo sapiens), Q02763 [Y897S]; assay: Inhibition of recombinant human TIE2 Y897S mutant (771 to end residues) at 1 uM using EFPIYDFLPAKKK as substrate incubated for 40 mins in presence of [gamma-33P]-ATP by scintillation counting method relative to control
# [15] = target: RAF proto-oncogene serine/threonine-protein kinase (Homo sapiens) (UniProt P04049); assay: Inhibition of recombinant human cRaf (306 to end residues) at 1 uM using unactive MEK1 as substrate incubated for 40 mins in presence of [gamma-33P]-ATP by scintillation counting method relative to control
# [16] = target: Platelet-derived growth factor receptor alpha (Homo sapiens) (UniProt P16234); assay: Inhibition of recombinant human PDGFRalpha (550 to end residues) at 1 uM using poly(Glu, Tyr) 4:1 as substrate incubated for 40 mins in presence of [gamma-33P]-ATP by scintillation counting method relative to control; summary of the method: as §1
# [17] = target: Tyrosine-protein kinase TXK (Homo sapiens) (UniProt P42681); assay: Inhibition of recombinant human TXK (256 to end residues) at 1 uM using GEEPLYWSFPAKKK as substrate incubated for 40 mins in presence of [gamma-33P]-ATP by scintillation counting method relative to control; summary of the method: as §1
# [18] = target: Protein kinase C beta type (Homo sapiens) (UniProt P05771); assay: Inhibition of recombinant human PKCbeta1 (2 to end residues) at 1 uM using histone H1 as substrate incubated for 40 mins in presence of [gamma-33P]-ATP by scintillation counting method relative to control
# [19] = target: Fibroblast growth factor receptor 3 (Homo sapiens) (UniProt P22607); assay: Inhibition of recombinant human FGFR3 (447 to 761 residues) at 1 uM using poly(Glu, Tyr) 4:1 as substrate incubated for 40 mins in presence of [gamma-33P]-ATP by scintillation counting method relative to control; summary of the method: as §1
# HeLa [20] = assay: Induction of apoptosis in human HeLa cells assessed as decrease in Rb phosphorylation incubated for 48 hrs by Western blot analysis; format: functional, cell-based
# Summary of the method: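 Cells were treated for 48 h, washed three times with PBS, and lysed in RIPA buffer. Immunoblots used anti-Rb, anti-phospho-Rb, anti-Ki67 and anti-Bcl-2 (each 1:1000), with β-actin as loading control.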
# HeLa [21] = assay: Induction of cell cycle arrest in human HeLa cells assessed as accumulation in G2/M phase at 80 nM incubated for 36 hrs by propidium iodide staining based flow cytometry; format: functional
# Summary of the method: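 Cells were treated with graded concentrations for 36 h, then fixed overnight in 70% ice-cold ethanol at 4°C and resuspended in PBS. Staining used 50 µg/ml PI plus 5 µg/ml RNase at 37°C for 30 min. DNA content was analysed by FACS to give G0/G1, S and G2/M fractions.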
# [22] = target: Vascular endothelial growth factor receptor 2 (Homo sapiens, UniProt P35968); settings: HUVEC, 40 nM
# Hepatocyte growth factor receptor (Homo sapiens), P08581 [Y1248H], sequence (P08581 with tags, fused parts or gaps Y1248H): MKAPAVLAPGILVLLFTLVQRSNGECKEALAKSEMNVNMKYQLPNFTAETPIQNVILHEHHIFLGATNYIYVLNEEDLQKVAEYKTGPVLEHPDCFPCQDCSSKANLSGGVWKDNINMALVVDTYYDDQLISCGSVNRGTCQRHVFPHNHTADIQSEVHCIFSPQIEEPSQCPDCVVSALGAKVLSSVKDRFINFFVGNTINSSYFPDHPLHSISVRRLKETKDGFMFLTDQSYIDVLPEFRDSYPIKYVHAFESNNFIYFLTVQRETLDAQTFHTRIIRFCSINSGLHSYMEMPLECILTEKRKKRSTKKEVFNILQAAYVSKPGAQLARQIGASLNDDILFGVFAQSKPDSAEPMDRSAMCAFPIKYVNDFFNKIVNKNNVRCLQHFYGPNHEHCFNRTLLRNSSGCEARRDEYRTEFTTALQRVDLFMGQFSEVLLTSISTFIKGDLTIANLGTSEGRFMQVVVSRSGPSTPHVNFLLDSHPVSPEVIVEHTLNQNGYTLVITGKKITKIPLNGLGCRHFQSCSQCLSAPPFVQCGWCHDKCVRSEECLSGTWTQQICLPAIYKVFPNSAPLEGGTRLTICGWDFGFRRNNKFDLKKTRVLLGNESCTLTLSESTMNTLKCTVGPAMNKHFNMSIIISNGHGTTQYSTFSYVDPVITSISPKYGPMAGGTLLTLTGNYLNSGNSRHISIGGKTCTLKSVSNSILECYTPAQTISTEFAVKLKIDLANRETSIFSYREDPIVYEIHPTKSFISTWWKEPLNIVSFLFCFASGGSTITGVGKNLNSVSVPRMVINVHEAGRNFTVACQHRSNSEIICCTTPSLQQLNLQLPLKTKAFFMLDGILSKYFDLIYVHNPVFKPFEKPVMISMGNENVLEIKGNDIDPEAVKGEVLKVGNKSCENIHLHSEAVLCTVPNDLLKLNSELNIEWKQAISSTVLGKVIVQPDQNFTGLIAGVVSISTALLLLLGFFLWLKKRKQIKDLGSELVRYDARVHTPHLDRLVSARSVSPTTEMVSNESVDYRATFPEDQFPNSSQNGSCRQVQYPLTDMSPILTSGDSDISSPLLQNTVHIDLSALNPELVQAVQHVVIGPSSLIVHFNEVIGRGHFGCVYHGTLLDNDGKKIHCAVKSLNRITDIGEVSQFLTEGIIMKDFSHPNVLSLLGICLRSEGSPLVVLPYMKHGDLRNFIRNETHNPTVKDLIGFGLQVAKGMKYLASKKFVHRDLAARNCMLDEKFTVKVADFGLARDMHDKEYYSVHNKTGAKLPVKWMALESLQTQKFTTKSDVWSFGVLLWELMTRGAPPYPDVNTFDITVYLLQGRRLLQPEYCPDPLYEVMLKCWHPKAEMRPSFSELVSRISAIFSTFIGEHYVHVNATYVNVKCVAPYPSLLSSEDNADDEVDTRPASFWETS
# Tyrosine-protein kinase TXK (Homo sapiens), sequence (P42681 whole entry): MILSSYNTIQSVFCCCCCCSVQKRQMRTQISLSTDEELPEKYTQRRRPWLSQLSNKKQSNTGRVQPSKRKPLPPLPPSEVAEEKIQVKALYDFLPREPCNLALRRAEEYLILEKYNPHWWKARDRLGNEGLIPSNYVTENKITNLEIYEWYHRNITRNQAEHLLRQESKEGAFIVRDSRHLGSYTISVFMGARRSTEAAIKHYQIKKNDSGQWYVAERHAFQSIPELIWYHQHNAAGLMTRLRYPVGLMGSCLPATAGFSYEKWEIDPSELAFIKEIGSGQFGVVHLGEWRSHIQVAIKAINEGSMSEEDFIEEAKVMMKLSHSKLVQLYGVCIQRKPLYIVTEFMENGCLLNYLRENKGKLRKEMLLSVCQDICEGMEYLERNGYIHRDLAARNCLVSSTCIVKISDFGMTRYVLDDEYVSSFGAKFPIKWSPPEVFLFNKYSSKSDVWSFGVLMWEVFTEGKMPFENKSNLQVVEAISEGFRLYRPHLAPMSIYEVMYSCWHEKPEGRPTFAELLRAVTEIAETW
# Activin receptor type-1-like (Homo sapiens), sequence (P37023 whole entry): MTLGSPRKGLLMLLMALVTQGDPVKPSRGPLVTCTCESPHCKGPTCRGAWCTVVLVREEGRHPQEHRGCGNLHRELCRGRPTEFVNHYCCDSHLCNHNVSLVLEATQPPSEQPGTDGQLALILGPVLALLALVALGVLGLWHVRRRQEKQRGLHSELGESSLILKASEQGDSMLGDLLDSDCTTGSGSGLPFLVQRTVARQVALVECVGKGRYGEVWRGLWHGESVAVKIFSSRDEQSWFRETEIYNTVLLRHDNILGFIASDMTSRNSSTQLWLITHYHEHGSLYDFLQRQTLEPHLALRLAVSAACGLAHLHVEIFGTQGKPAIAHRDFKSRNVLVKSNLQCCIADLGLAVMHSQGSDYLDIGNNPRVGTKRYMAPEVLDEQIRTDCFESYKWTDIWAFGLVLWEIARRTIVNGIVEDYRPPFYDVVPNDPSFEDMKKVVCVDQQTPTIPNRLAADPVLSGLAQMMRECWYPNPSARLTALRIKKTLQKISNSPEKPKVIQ
# Platelet-derived growth factor receptor alpha (Homo sapiens), sequence (P16234 whole entry): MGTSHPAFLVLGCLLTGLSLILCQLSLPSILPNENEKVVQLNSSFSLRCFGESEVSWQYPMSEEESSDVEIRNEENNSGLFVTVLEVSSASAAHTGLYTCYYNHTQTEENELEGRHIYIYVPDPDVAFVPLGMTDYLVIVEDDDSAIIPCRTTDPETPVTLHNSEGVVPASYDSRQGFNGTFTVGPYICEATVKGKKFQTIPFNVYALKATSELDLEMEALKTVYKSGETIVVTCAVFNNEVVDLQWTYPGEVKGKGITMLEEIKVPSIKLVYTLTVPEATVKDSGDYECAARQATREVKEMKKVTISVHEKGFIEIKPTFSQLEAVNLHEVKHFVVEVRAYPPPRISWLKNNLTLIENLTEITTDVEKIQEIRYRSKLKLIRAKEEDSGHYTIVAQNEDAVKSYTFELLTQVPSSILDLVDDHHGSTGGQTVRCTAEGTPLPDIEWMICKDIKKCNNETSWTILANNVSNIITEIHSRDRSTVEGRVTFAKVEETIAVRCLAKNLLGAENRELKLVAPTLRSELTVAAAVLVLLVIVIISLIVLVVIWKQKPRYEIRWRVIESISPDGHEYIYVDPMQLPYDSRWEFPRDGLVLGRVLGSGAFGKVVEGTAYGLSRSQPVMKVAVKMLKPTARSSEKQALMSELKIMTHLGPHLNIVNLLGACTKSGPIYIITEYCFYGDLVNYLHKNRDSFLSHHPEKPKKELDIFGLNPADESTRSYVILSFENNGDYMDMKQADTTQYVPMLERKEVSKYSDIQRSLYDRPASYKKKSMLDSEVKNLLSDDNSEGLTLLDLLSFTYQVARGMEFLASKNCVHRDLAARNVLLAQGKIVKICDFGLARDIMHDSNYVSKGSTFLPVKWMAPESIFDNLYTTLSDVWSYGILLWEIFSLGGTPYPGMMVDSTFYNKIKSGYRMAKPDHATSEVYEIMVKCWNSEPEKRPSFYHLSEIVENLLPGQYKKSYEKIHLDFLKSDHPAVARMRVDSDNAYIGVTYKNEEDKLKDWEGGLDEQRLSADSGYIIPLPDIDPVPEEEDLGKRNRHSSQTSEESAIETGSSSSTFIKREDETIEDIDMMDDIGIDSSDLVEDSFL
# Ribosomal protein S6 kinase beta-1 (Homo sapiens), sequence (P23443 whole entry, looked up, the tested form may be a part): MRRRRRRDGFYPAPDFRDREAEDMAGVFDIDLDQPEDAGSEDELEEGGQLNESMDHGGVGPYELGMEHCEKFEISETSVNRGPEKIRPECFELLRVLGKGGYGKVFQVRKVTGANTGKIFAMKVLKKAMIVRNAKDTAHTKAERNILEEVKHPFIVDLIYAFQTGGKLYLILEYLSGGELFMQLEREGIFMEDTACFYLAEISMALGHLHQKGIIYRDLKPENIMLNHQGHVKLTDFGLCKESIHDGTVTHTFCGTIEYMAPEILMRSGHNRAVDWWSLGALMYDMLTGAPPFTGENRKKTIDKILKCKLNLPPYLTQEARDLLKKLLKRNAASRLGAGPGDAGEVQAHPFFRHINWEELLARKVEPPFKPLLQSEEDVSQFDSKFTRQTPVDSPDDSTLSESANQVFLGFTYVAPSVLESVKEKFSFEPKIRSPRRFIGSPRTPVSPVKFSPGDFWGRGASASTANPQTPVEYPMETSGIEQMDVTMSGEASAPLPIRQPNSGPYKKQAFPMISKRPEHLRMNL
# Fibroblast growth factor receptor 3 (Homo sapiens), sequence (P22607 23-806 limits assumed): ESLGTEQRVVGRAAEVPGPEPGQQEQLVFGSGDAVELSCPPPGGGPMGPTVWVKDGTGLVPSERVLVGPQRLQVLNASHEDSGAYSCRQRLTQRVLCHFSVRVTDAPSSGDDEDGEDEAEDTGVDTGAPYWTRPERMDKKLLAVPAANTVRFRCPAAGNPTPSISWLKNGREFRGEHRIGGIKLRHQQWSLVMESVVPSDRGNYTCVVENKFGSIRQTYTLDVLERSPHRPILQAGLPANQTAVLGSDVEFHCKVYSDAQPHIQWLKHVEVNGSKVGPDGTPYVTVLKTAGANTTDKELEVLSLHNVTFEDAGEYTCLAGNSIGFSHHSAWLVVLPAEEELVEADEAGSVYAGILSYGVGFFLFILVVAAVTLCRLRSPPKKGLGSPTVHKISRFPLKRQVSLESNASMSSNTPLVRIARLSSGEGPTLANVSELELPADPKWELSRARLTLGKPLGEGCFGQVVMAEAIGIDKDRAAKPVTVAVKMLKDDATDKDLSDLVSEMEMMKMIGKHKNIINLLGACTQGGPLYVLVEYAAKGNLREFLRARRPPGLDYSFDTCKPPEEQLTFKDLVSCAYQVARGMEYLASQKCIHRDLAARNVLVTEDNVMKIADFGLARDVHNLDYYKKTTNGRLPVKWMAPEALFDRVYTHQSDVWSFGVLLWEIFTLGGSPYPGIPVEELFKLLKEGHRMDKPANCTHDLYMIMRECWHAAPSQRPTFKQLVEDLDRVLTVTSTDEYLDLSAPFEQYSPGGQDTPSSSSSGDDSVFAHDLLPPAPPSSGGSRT
compound,measurement,setting,value
Cc1ccc(NC(=O)C2(C(=O)Nc3ccc(Nc4ncc(F)c(-c5cc(F)c6nc(C)n(C(C)C)c6c5)n4)cc3)CC2)cc1,inhibition,[1],55%
same,inhibition,[2],63%
same,inhibition,[3],0%
same,inhibition,[4],10%
same,inhibition,[5],73%
same,Activity,[6],Non-Toxic
same,inhibition,[7],0%
same,inhibition,[8],58%
same,inhibition,[9],40%
same,Tmax,[10],5 min
same,Vd,[11],2 L/kg
same,IC50,CDK2/Cyclin A2,0.23 µM
same,Vd,[12],6 L/kg
same,inhibition,[13],60%
same,inhibition,[14],51%
same,inhibition,[15],31%
same,inhibition,[16],0%
same,inhibition,[17],0%
same,inhibition,[18],36%
same,inhibition,[19],0%
same,Activity,HeLa [20],Dose-dependent effect
COc1cc2nccc(Oc3ccc(NC(=O)C4(C(=O)Nc5ccc(F)cc5)CC4)cc3)c2cc1OC [CABOZANTINIB],Activity,HeLa [21],Active
same,inhibition,[22],Active
